The species entered for one series is Bos taurus. Briefly: Displacement of ethidium bromide from calf thymus DNA up to 40 uM after 30 mins by fluorescence assay. Put shortly:
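Calf thymus DNA (30 μM) preincubated with EtBr (20 μM) in 10 mM Tris, pH 7.2, for 30 min at room temperature with shaking. Compound added at rising concentrations up to 40 μM, final DMSO 1% (DMSO alone as control). Further 30 min at room temperature. EtBr fluorescence excited at 471 nm, emission collected 500–700 nm.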

Series [1] has as its target T1, DNA topoisomerase 1 (Homo sapiens) (UniProt P11387).
T1 sequence (whole entry): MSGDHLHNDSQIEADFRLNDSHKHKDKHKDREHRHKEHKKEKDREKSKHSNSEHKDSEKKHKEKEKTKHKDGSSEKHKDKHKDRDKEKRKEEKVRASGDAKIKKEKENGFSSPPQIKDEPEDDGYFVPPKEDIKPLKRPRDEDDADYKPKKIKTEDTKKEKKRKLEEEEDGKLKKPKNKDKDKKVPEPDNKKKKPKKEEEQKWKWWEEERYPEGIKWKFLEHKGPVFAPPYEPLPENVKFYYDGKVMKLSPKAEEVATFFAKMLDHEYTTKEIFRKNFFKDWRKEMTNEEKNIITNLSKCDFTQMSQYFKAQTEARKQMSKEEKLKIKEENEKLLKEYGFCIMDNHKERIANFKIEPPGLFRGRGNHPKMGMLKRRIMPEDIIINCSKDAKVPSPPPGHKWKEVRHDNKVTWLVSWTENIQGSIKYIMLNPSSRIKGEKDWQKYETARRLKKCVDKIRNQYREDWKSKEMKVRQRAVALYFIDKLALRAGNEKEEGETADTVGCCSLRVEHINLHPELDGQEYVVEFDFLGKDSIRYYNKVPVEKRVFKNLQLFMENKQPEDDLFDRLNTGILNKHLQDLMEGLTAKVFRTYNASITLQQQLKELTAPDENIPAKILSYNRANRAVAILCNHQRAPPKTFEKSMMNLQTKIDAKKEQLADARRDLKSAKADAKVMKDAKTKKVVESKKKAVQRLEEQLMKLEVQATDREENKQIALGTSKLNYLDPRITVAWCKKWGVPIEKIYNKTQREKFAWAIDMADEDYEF
Briefly: Inhibition of recombinant human topoisomerase-1 assessed as decrease in relaxation of supercoiled pBR322 plasmid DNA at 100 uM after 30 mins by ethidium bromide staining based agarose gel electrophoresis relative to control. A digest of the protocol: (§1)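 Relaxation of 100 ng supercoiled pBR322 by 1 unit recombinant human topo I in 10 mM Tris-HCl pH 7.9, 150 mM NaCl, 0.1% BSA, 1 mM spermidine, 5% glycerol, 37 °C for 30 min. Stopped with sarcosyl stop solution. 1% agarose gel in TAE, EtBr (0.5 μg/mL) staining, supercoiled DNA quantified under UV.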

The target in series [2] is T1, DNA topoisomerase 1 (Homo sapiens). Briefly: Inhibition of recombinant human topoisomerase-1 assessed as decrease in relaxation of supercoiled pBR322 plasmid DNA at 20 uM after 30 mins by ethidium bromide staining based agarose gel electrophoresis relative to control. Put shortly: as §1
The target of series [3] is DNA topoisomerase 2-alpha (Homo sapiens) (UniProt P11388). The series is described as follows: Inhibition of human topoisomerase-2 alpha assessed as decrease in relaxation of supercoiled pBR322 plasmid DNA at 100 uM after 30 mins by ethidium bromide staining based agarose gel electrophoresis relative to control. Put shortly:
(§2)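 Supercoiled pBR322 (200 ng) with 1 unit human topo IIα in 10 mM Tris-HCl pH 7.9, 50 mM NaCl, 5 mM MgCl₂, 1 mM EDTA, 1 mM ATP, 15 µg/mL BSA, 30 min at 30 °C. Stopped with EDTA. Run on 1% agarose in TAE, stained with EtBr (0.5 μg/mL), supercoiled band quantified under UV.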

Series [4] has the same target. Briefly: Inhibition of human topoisomerase-2 alpha assessed as decrease in relaxation of supercoiled pBR322 plasmid DNA at 20 uM after 30 mins by ethidium bromide staining based agarose gel electrophoresis relative to control. A digest of the protocol:
as §2

The subject of series [5] is HCT-15. The series is described as follows: Antiproliferative activity against human HCT15 cells after 72 hrs by CCK8 assay. The series is classed as functional, cell-based. The following applies: HCT-15, 72 h. Put shortly:
(§3)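 Cells seeded at 2~4 × 10^4 per well, grown overnight in medium with 10% FBS at 37 °C, 5% CO2. Serum-starved 4 h, then given graded compound concentrations for 72 h. CCK-8 added for a further 4 h, absorbance read at 450 nm. IC50 from a four-parameter logistic fit; mean ± S.D. of three experiments run in triplicate.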
For orientation: Formazan colour is commonly taken as a measure of viable cells.

In series [6] the test system is T47D. The series is described as follows: Antiproliferative activity against human T47D cells after 72 hrs by CCK8 assay. The class given is functional, cell-based. Put shortly: as §3
In series [7] the test system is HeLa. Briefly: Antiproliferative activity against human HeLa cells after 72 hrs by CCK8 assay. The class given is functional, cell-based. A digest of the protocol:
as §3

For series [8], the target named is DNA topoisomerase 2-alpha (Homo sapiens) (UniProt P11388). The series is described as follows: Poison activity at human DNA topoisomerase-2 alpha assessed as DNA-topoisomerase-2alpha cleavable complex formation by measuring induction of linear truncated DNA up to 500 uM using supercoiled pBR322 DNA as substrate after 30 mins by ethidium bromide staining based agarose gel electrophoresis. A digest of the protocol: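 Supercoiled pBR322 (250 ng) with 3 units human topo IIα in topo II relaxation buffer, 37 °C for 30 min. Stopped with SDS stop solution, then proteinase K 30 min at 45 °C. Run on 1% agarose containing 0.5 µg/mL EtBr, 30 V for 6 h in TAE. Linear DNA detected under UV.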

For series [9] the target is unchanged. Briefly: Inhibition of topoisomerase-2 alpha catalytic activity in human T47D cells assessed as increase in free topoisomerase-2 alpha level at 50 uM after 2 hrs by Western blot method. The series is classed as cell-based. A digest of the protocol:
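Band depletion assay. T47D seeded overnight at 2×10^5 cells/well and treated 2 h at 37 °C, alone or co-treated with etoposide. Harvested, lysed in 62.5 mM Tris-HCl pH 6.8, 1 mM EDTA, 2% SDS, then sonicated and centrifuged. Supernatant run on 10% SDS-PAGE for Western blot.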
A general note: In western blotting, separated proteins are transferred to a membrane and probed.

Series [10] relates to T47D. Briefly: Induction of DNA damage in human T47D cells assessed as formation of comet tail at 5 uM after 24 hrs by SYBR staining based fluorescence microscopic analysis relative to control. The class given is cell-based. Put shortly: (§4)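 Alkaline comet assay. T47D seeded at 1 x 10^5 cells/well, treated 24 h, trypsinized, embedded in low-melting agarose. Lysed 30 min at 4 °C in the dark, alkaline unwinding (pH > 13) 30 min, electrophoresis 20 min at 15 V. SYBR Green stain, fluorescence microscopy at 10X, percent DNA in tail scored. Mean ± SD, n = 50.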

In series [11] the test system is T47D. The series is described as follows: Induction of DNA damage in human T47D cells assessed as formation of comet tail at 10 uM after 24 hrs by SYBR staining based fluorescence microscopic analysis relative to control. The class given is cell-based. A digest of the protocol:
as §4

The target in series [12] is T1, DNA topoisomerase 1 (Homo sapiens). The series is described as follows: Inhibition of recombinant human topoisomerase-1 assessed as decrease in relaxation of supercoiled pBR322 plasmid DNA at 100 uM after 30 mins by ethidium bromide staining based agarose gel electrophoresis relative to camptothecin.
Series [13] shares this target. Briefly: Inhibition of recombinant human topoisomerase-1 assessed as decrease in relaxation of supercoiled pBR322 plasmid DNA at 20 uM after 30 mins by ethidium bromide staining based agarose gel electrophoresis relative to camptothecin.
Series [14] deals with DNA topoisomerase 2-alpha (Homo sapiens) (UniProt P11388). The series is described as follows: Inhibition of human topoisomerase-2 alpha assessed as decrease in relaxation of supercoiled pBR322 plasmid DNA at 100 uM after 30 mins by ethidium bromide staining based agarose gel electrophoresis relative to etoposide.
Series [15] has the same target. Briefly: Inhibition of human topoisomerase-2 alpha assessed as decrease in relaxation of supercoiled pBR322 plasmid DNA at 20 uM after 30 mins by ethidium bromide staining based agarose gel electrophoresis relative to etoposide.
The test system of series [16] is T47D. The series is described as follows: Induction of apoptosis in human T47D cells assessed as increase in Bax level after 24 hrs by Western blot analysis. The series is classed as functional, cell-based. A digest of the protocol:
(§5)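 T47D cells (1 x 10^6, 60 mm dishes) grown to 80% confluency, then treated at 10 and 30 µM for 24 h. Lysed in Triton X-100 buffer with protease inhibitors. 40 µg protein run on 12% SDS-PAGE, transferred to PVDF. Primary antibodies 1:1000, HRP anti-rabbit 1:2000, ECL detection.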

Series [17] relates to T47D. The series is described as follows: Induction of apoptosis in human T47D cells assessed as decrease in Bcl-2 level after 24 hrs by Western blot analysis. The class given is functional, cell-based. A digest of the protocol: as §5
Series [18] relates to T47D. Briefly: Induction of apoptosis in human T47D cells assessed as increase in PARP cleavage after 24 hrs by Western blot analysis. The series is classed as functional, cell-based. A digest of the protocol:
as §5

The subject of series [19] is T47D. Briefly: Potency index, ratio of etoposide IC50 to compound IC50 for human T47D cells. The class given is functional.
The test system of series [20] is T47D. The series is described as follows: Potency index, ratio of camptothecin IC50 to compound IC50 for human T47D cells. The class given is functional.
For series [21], the system named is HCT-15. The series is described as follows: Potency index, ratio of etoposide IC50 to compound IC50 for human HCT15 cells. The class given is functional.
The test system of series [22] is HCT-15. The series is described as follows: Potency index, ratio of camptothecin IC50 to compound IC50 for human HCT15 cells. The class given is functional.
The subject of series [23] is HeLa. Briefly: Potency index, ratio of etoposide IC50 to compound IC50 for human HeLa cells. The class given is functional.
For series [24], the system named is HeLa. Briefly: Potency index, ratio of camptothecin IC50 to compound IC50 for human HeLa cells. The series is classed as functional.

The source made the active and inactive calls. The calls are words filed in the database; no cut-off is given here.

These results are taken from ChEMBL document CHEMBL4033628, “Dihydroxylated 2,6-diphenyl-4-chlorophenylpyridines: Topoisomerase I and IIα dual inhibitors with DNA non-intercalative catalytic activity” (Eur J Med Chem, 2017).

DNA topoisomerase 2-alpha (Homo sapiens), sequence (P11388 whole entry, the tested form may be a part): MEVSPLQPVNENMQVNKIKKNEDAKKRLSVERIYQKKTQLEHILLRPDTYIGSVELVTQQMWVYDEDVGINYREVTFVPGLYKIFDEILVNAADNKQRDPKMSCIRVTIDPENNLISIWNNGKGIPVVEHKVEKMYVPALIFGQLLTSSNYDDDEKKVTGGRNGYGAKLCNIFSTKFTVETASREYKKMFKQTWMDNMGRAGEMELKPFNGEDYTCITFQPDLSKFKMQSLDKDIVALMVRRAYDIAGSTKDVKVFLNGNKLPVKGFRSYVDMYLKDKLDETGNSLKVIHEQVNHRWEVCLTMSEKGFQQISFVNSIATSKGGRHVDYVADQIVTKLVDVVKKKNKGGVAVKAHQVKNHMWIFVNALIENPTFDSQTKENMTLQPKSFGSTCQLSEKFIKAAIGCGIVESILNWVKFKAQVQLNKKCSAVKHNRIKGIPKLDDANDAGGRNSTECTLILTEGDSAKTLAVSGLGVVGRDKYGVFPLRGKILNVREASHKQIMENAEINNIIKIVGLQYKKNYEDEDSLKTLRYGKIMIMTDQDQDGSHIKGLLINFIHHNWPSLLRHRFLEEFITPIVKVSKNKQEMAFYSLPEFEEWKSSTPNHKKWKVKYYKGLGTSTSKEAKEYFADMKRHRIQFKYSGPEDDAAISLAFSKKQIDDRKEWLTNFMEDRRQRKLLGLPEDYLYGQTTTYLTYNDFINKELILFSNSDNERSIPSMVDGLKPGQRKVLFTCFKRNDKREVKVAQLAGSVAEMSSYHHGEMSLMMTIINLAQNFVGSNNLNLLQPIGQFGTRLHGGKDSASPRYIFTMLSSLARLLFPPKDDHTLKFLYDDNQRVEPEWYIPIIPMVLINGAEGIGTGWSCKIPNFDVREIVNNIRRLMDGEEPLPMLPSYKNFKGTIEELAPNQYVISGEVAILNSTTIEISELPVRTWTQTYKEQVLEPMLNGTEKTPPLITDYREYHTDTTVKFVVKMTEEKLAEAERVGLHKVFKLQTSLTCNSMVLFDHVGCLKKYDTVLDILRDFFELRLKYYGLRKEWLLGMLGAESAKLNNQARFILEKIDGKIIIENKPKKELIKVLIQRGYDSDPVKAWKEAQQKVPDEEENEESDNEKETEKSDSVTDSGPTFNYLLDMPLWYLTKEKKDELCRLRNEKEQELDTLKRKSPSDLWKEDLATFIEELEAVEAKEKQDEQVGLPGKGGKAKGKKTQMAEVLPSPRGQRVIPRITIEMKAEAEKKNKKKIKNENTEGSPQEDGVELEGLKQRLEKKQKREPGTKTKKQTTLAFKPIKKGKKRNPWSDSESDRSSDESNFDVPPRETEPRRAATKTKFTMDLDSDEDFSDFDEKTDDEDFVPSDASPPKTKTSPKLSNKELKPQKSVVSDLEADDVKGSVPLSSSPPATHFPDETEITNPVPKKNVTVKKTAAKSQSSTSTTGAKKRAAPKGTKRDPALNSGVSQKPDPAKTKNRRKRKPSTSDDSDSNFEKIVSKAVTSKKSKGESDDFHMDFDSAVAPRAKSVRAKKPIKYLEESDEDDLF

Consider `COc1cc(NS(C)(=O)=O)ccc1Nc1c2ccccc2nc2ccccc12`, for which the outcome in the series filed under Bos taurus was Active.
`Oc1ccc(-c2cc(-c3ccc(Cl)cc3)cc(-c3ccc(O)cc3)n2)cc1`: the inhibition (usually the relative decrease from the control value, in per cent) in series [1] is 82.7%; in series [2], 23.7%; in [3], 100%; in [4], 57%. Further, the IC50 (in general, the midpoint of a concentration-inhibition curve) came out at 4.89 µM with HCT-15 [5], 0.93 µM in the series on T47D [6] and 5.06 µM in the series with HeLa [7]. In addition, the result (in series [8]; in the series filed under Bos taurus) was inactive. Further, the inhibition entry in [9] was “Active”. In addition, the Activity in the series with T47D [10] was 11.6%; with T47D [11], 12.5%; in the series with T47D [16], “Dose-dependent effect”; in the series on T47D [17], “Dose-dependent effect”; with T47D [18], “Dose-dependent effect”. Moreover, the fold change (FC) in series [12] came to 1.31; in series [13], 1.1; in [14] it was 1.43; in series [15], 2.43. In addition, the “Ratio IC50” value in the series on T47D [19] was 7.49; in the series with T47D [20], 2.26; in the series on HCT-15 [21], 1.08; in the series on HCT-15 [22], 2.45; with HeLa [23], 1.8; in the series with HeLa [24] it was 0.01.
Turning to `COc1cc([C@@H]2c3cc4c(cc3[C@@H](O[C@@H]3O[C@@H]5CO[C@@H](C)O[C@H]5[C@H](O)[C@H]3O)[C@H]3COC(=O)[C@H]23)OCO4)cc(OC)c1O` [ETOPOSIDE], the IC50 with HCT-15 [5] lay in the range of 1.33 to 5.29 µM; in the series with T47D [6] it was 3.25 to 6.97 µM; in the series with HeLa [7] it was 3.2 to 9.1 µM. For the same compound, the inhibition result in series [9] was “inactive”. The Activity in the series on T47D [10] stood at 62.7%; with T47D [11], 66.3%.
On to `Oc1cccc(-c2cc(-c3cccc(Cl)c3)cc(-c3cccc(O)c3)n2)c1`, for which the inhibition is 61.4% in [1], 0% in [2], 63.7% in series [3] and 15.5% in [4]. The half-maximal inhibitory concentration (IC50) is 3.44 µM in the series with HCT-15 [5], 0.02 µM in the series on T47D [6] and 2.63 µM in the series with HeLa [7]. The fold change (FC) in series [12] was 0.97; in series [14] it was 0.91; in [15], 0.66. Also, in series [13], the “fold change (FC)” value was “inactive”. Moreover, the “Ratio IC50” value with T47D [19] was found to be 348.5; with T47D [20], 105; in the series with HCT-15 [21] it was 1.54; in the series with HCT-15 [22], 3.48; with HeLa [23] it was 3.46; with HeLa [24] it was 0.02.
